Measured values from ChEMBL document CHEMBL1154050, “Design, synthesis and hypolipidemic activity of novel 2-(naphthalen-2-yloxy)propionic acid derivatives as desmethyl fibrate analogs” (2009).
Active and inactive are the calls of the source. The rule behind the calls is not given here.

How the values were obtained:
Format in all cases: functional
Rattus norvegicus [1] = test: Antihyperlipidemic activity in high-cholesterol diet fed Wistar albino rat model assessed as ratio of LDL level to HDL level at 20 mg/kg, po
Summary of the method: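 The ratio was calculated from group mean LDL and mean HDL. It used the HCD rat model (2% cholesterol, 1% cholic acid, 14 days), oral dosing at 20 mg/kg in 0.5% CMC on days 8–14, and n=6. Serum was taken from tail blood after a 12 h fast. HDL was measured by kit and LDL was derived by Friedewald's formula.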

Rattus norvegicus [2] = test: Antihyperlipidemic activity in high-cholesterol diet fed Wistar albino rat model assessed as increase in serum HDL level at 20 mg/kg, po
Summary of the method: (§1)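 Adult male rats given high cholesterol diet (2% cholesterol, 1% cholic acid) for 14 days, dosed orally at 20 mg/kg in 0.5% CMC on days 8–14. Normal-chow and HCD vehicle controls were included, n=6 per group. After a 12 h fast on day 14, tail blood was taken under mild ether anesthesia. Serum TC, TG and HDL were measured by kit spectrophotometry, and LDL was calculated by Friedewald's formula. Values are percent change versus the HCD control.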

Rattus norvegicus [3] = test: Antihyperlipidemic activity in high-cholesterol diet fed Wistar albino rat model assessed as reduction in serum total cholesterol level at 20 mg/kg, po; summary of the method: as §1
Rattus norvegicus [4] = test: Antihyperlipidemic activity in high-cholesterol diet fed Wistar albino rat model assessed as reduction in serum triglyceride level at 20 mg/kg, po; summary of the method: as §1
Rattus norvegicus [5] = test: Antihyperlipidemic activity in high-cholesterol diet fed Wistar albino rat model assessed as reduction in serum LDL level at 20 mg/kg, po; summary of the method: as §1

Row | Compound | Ratio (Rattus norvegicus [1]) | Activity (Rattus norvegicus [2]) | Activity (Rattus norvegicus [3]) | Activity (Rattus norvegicus [4]) | Activity (Rattus norvegicus [5])
1 | COc1ccc(NC(=O)C(C)Oc2ccc3ccccc3c2)cc1 (centres undefined) | 5.19 | Active | inactive |  | 
2 | CC(Oc1ccc2ccccc2c1)c1n[nH]c(=S)n1-c1ccccc1 (centres undefined) | 3.75 | 47.78% | inactive | inactive | Active
3 | CC(Oc1ccc2ccccc2c1)C(=O)O (centres undefined) |  | Active |  |  | Active
4 | CC1=NN(C(=O)C(C)Oc2ccc3ccccc3c2)C(=O)C1 (centres undefined) | 4.54 | Active | 15.89% |  | 21.74%
5 | COc1ccc(/C=N/NC(=O)C(C)Oc2ccc3ccccc3c2)cc1 (centres undefined) | 5.4 | Active | inactive |  | 
6 | CCSc1nnc(C(C)Oc2ccc3ccccc3c2)n1CC (centres undefined) | 4.5 | Active | inactive | inactive | Active
7 | CC(Oc1ccc2ccccc2c1)C(=O)N1N=C(c2ccccc2)CC1(O)c1ccccc1 (centres undefined) | 3.99 | 49.73% | inactive | inactive | 
8 | CCSc1nnc(C(C)Oc2ccc3ccccc3c2)n1-c1ccccc1 (centres undefined) | 3.4 | 51.21% | 19.44% | 19.07% | 19.15%
9 | CCNC(=S)NNC(=O)C(C)Oc1ccc2ccccc2c1 (centres undefined) | 6.71 | Active | inactive |  | 
10 | CC(Oc1ccc2ccccc2c1)C(=O)NNC(=S)Nc1ccccc1 (centres undefined) | 5.7 | Active | inactive |  | 
11 | CC(Oc1ccc2ccccc2c1)c1n[nH]c(=S)o1 (centres undefined) | 3.29 | 55.42% | 16.18% | 26.78% | 19.58%
12 | C=CCNC(=S)NNC(=O)C(C)Oc1ccc2ccccc2c1 (centres undefined) | 8.16 | Active | inactive |  | 
13 | CC(C)=NNC(=O)C(C)Oc1ccc2ccccc2c1 (centres undefined) | 6.1 | Active | inactive |  | 
14 | CC(Oc1ccc2ccccc2c1)C(=O)N/N=C/c1ccc([N+](=O)[O-])cc1 (centres undefined) | 4.74 | Active | inactive | inactive | 
15 | C/C(=N\NC(=O)C(C)Oc1ccc2ccccc2c1)c1ccc(Br)cc1 (centres undefined) | 6.04 | Active | inactive |  | 
16 | Cc1ccc(C)c(OCCCC(C)(C)C(=O)O)c1 [GEMFIBROZIL] | 4.81 | 25.18% | 4.68% | 22.23% | 
17 | CCn1c(C(C)Oc2ccc3ccccc3c2)n[nH]c1=S (centres undefined) | 3.61 | 48.25% | inactive | 20.88% | Active
